One molecule from ChEMBL document CHEMBL2417552, “Screen of pseudopeptidic inhibitors of human sirtuins 1-3: two lead compounds with antiproliferative effects in cancer cells” (J Med Chem, 2013) can be followed below.

The structures appear in SMILES notation. Calls of active or inactive are those of the source. The rule behind the calls is not given here.

In data set [1] the test system is MCF7. In words: Effect on alpha-tubulin acetylation in human MCF7 cells at 50 uM after 6 to 18 hrs by Western blotting analysis. Type of data set: functional, cell-based. Put shortly:
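MCF-7 cells seeded 24 h ahead, treated for 6 or 18 h, then lysed in M-PER. Lysates run on SDS-PAGE, transferred to nitrocellulose and probed with mouse monoclonal anti-acetylated α-tubulin and anti-total α-tubulin. Detection with peroxidase anti-mouse secondary and ECL Plus.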

For data set [2], the target named is T1, NAD-dependent protein deacetylase sirtuin-3, mitochondrial (Homo sapiens, UniProt Q9NTG7).
T1 sequence (Q9NTG7 whole entry): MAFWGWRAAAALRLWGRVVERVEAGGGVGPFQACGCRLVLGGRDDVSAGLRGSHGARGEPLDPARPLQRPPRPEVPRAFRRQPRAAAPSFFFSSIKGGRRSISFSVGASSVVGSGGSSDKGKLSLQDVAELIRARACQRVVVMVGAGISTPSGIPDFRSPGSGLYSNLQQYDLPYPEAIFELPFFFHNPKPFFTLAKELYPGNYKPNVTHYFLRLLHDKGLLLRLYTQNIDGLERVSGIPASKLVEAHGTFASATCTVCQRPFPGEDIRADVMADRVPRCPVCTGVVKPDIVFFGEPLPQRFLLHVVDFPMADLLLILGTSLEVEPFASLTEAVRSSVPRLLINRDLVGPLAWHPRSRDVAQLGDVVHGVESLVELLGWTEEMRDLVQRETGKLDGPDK
As to the kind of experiment: Inhibition of human recombinant His-tagged SIRT3 using KI179 as substrate preincubated for 5 mins followed by enzyme addition measured after 1 hr by fluorescence assay.

Data set [3] concerns MCF7. In words: Cell cycle arrest in human MCF7 cells assessed as accumulation at G2 phase at 100 uM after 18 hrs by propidium iodide staining-based FACS flow cytometric analysis (reference value: 14.7%). Type of data set: functional.
Data set [4] has as its target T2, NAD-dependent protein deacetylase sirtuin-1 (Homo sapiens) (UniProt Q96EB6).
T2 sequence (whole entry): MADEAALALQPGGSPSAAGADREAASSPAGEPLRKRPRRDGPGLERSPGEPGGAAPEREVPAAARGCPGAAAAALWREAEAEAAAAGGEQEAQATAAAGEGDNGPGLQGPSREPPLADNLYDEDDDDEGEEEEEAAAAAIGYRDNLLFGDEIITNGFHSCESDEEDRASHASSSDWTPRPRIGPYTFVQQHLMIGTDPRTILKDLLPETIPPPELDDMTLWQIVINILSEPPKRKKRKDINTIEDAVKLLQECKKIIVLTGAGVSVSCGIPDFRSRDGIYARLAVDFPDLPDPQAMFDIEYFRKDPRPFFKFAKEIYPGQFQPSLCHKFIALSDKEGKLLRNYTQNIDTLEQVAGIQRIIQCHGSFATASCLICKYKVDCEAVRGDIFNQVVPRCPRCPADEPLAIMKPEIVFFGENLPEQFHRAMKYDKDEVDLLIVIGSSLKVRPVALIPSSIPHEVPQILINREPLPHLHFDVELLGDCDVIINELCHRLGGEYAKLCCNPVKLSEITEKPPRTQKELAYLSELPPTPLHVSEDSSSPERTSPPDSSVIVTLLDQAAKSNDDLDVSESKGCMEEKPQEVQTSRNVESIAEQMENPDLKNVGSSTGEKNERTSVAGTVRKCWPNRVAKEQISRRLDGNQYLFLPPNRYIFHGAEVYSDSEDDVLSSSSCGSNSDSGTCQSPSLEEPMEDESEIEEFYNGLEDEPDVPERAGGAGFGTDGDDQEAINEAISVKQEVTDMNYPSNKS
As to the kind of experiment: Inhibition of SIRT1 in etoposide-induced human MCF7 cells assessed as increase in p53 acetylation at Lys382 at 50 uM after 5 hrs by Western blotting analysis. Type of data set: cell-based. The method, boiled down:
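MCF-7 cells seeded 24 h ahead, then given 50 μM compound and 100 μM etoposide together for 5 h before harvest. Acetylated p53 detected by Western blot; run once per compound.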

Data set [5] in a line: Cytotoxicity against human ARPE19 cells at 20 uM by LDH assay. Type of data set: cell-based. The following applies: arpe-19, 20 µM.
Data set [6] has as its system A549. As to the kind of experiment: Cell cycle arrest in human A549 cells assessed as accumulation at G2 phase at 100 uM after 18 hrs by propidium iodide staining-based FACS flow cytometric analysis (reference value: 19.4%). The format is functional.
Data set [7] concerns MCF7. As to the kind of experiment: Cytotoxicity against human MCF7 cells assessed as cell death at 100 uM after 18 hrs by propidium iodide staining-based FACS flow cytometric analysis. Type of data set: functional.
For data set [8], the system named is MCF7. As to the kind of experiment: Cell cycle arrest in human MCF7 cells assessed as accumulation at G1 phase at 100 uM after 18 hrs by propidium iodide staining-based FACS flow cytometric analysis (reference value: 67.6%). The format is functional.
Data set [9] concerns A549. In words: Growth inhibition of human A549 cells at >= 50 uM after 48 hrs by sulforhodamine B assay. The format is functional, cell-based.
Data set [10] has as its target T3, NAD-dependent protein deacetylase sirtuin-2 (Homo sapiens) (UniProt Q8IXJ6).
T3 sequence (whole entry): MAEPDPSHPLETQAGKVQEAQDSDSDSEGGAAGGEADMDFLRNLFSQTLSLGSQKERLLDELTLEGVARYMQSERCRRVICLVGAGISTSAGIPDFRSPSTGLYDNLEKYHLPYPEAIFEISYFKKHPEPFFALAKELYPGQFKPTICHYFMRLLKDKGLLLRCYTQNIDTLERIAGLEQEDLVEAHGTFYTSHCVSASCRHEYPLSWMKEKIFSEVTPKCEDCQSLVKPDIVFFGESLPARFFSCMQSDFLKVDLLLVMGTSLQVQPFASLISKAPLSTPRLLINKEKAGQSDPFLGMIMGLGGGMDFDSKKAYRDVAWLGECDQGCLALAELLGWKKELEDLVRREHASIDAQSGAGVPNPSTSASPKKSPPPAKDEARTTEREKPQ
As to the kind of experiment: Inhibition of human recombinant GST-tagged SIRT2 using KI179 as substrate at 50 uM preincubated for 5 mins followed by enzyme addition measured after 1 hr by fluorescence assay relative to control. Put shortly:
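Recombinant GST-SIRT2, Fluor de Lys assay in SIRT assay buffer. Acetylated peptide KI179 at 0.7 Km (Km 198 µM) and NAD+ at 0.9 Km (reported Km 547 µM). Buffer, substrate, NAD+ and compound in DMSO preincubated 5 min at room temperature. Enzyme added to start; 1 h at 37 °C. Developer with 2 mM nicotinamide added; 45 min at 37 °C; fluorescence read. Mean ± SD, ≥3 experiments.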

Data set [11] relates to MCF7. In words: Growth inhibition of human MCF7 cells at >= 50 uM after 72 hrs by sulforhodamine B assay.
Data set [12] has as its target T4, NAD-dependent protein deacetylase sirtuin-2 (Homo sapiens, UniProt Q8IXJ6).
T4 sequence (Q8IXJ6 whole entry): T3 sequence (whole entry)
As to the kind of experiment: Inhibition of human recombinant GST-tagged SIRT2 using KI179 as substrate preincubated for 5 mins followed by enzyme addition measured after 1 hr by fluorescence assay. The method, boiled down:
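Fluor de Lys deacetylation assay. […] Mix preincubated 5 min at room temperature, started with enzyme, run 1 h at 37°C. Developer with 2 mM nicotinamide then added for 45 min at 37°C before fluorescence reading.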

The test system of data set [13] is A549. In words: Cell cycle arrest in human A549 cells assessed as accumulation at G1 phase at 100 uM after 18 hrs by propidium iodide staining-based FACS flow cytometric analysis (reference value: 62.3%). The format is functional.

As to `COc1ccc(C(=O)CNC(=O)[C@H](CCCCNC(C)=S)NC(=O)OCc2ccccc2)cc1`, the outcome in the data set with MCF7 [1] and with MCF7 [7] was inactive. For the same molecule, the IC50 in data set [2] came to 8.35 µM; in [12], 2.53 µM. Moreover, the Activity in the data set with MCF7 [3] was 8.7%; in [5], “Non-toxic”; in the data set with A549 [6], 9.4%; in the data set on MCF7 [8] it was 80.5%; in the data set with A549 [13], 82.2%. In addition, in data set [4], the inhibition result is “Active”. Also, the “growth inhibition (GI)” value in the data set with A549 [9] and in the data set on MCF7 [11] was “Active” in each case. Further, the inhibition in data set [10] stood at 97%.
